Legend:
PSMA [1] = conditions: cited from earlier work
PSMA [2] = conditions: read-out: Kd to PSMA; cited from earlier work
[3] = cited from earlier work
[4] = tested on: PSMA-positive prostate cancer C4–2 cells; test: Cellular uptake of the micelle in cell monolayers; format: cell-based; conditions: 0.5 and 1 h incubation
Procedure, shortened: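 C4–2 cells seeded at 2×10^5 per well 24 h ahead. They were exposed at 37°C for 0.5 and 1 h to micelles with or without the PSMA ligand, or to free test compound. Cells were then PBS-washed and RIPA-lysed. Part of the lysate went to BCA protein assay; the rest was treated with 4N NaOH (RT, 1 h), neutralised with phosphate buffer and DCM-extracted. Uptake was normalised to total protein; mean ± SD, n = 3.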

O=C(O)CCC(NC(=O)NC(CCC(=O)O)C(=O)O)C(=O)O (centres unmarked) [DUPA, 2-[3-(1,3-dicarboxypropyl)ureido]pentanedioic acid]
IC50 (PSMA [1]; read-out: IC50 towards PSMA): 47 nM
Ki (PSMA [1]; read-out: Ki towards PSMA): 8 nM
Kd (PSMA [2]): 14 nM

CO[C@H]1C(=O)[C@]2(C)[C@@H](OC)C[C@H]3OC[C@@]3(OC(C)=O)[C@H]2[C@H](OC(=O)c2ccccc2)[C@]2(O)C[C@H](OC(=O)[C@H](O)[C@@H](NC(=O)OC(C)(C)C)c3ccccc3)C(C)=C1C2(C)C [cabazitaxel, Cabazitaxel]
water solubility [3]: very low
cellular uptake, rank among groups [4]: lowest uptake

— publication PMC7423752 (Acta biomaterialia, 2020)
